The term IC50 denotes the concentration at which inhibition is half-maximal.

The record followed here is ChEMBL document CHEMBL1144084, “Semisynthesis and cytotoxicity of styryl-lactone derivatives” (J Nat Prod, 1999).

For assay [1], the system named is L1210. The experiment in a line: Cytotoxicity against mouse L1210 cells after 48 hrs by MTT assay. The settings on record: L1210, 48 h. The assay is classed as functional, cell-based. The gist of the method:
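Cells grown in RPMI 1640 with 10% fetal calf serum, 2 mM L-glutamine, penicillin/streptomycin and 10 mM Hepes (pH 7.4), exposed 48 h to graded drug concentrations. Read-out by microculture tetrazolium assay. IC50 is the concentration lowering optical density by 50% relative to untreated controls.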
Background: Tetrazolium assays rely on reduction of a dye to a coloured formazan, in cell work by metabolically active cells.

Assay [2] deals with L1210. The experiment in a line: Cell cycle arrest in mouse L1210 cells by accumulation at G2M phase after 21 hrs relative to control. The assay is classed as functional. The method, boiled down: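 L-1210 cells incubated 21 h at 37 °C with various drug concentrations, fixed in 70% EtOH (v/v), washed, then stained 30 min at 20 °C in PBS with 100 µg/mL RNAse and 25 µg/mL propidium iodide. Value is percentage of cells accumulated in G2 + M phase after 21 h versus untreated control.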

Values after ≈ are worked out from the molar mass of the structure shown. Active and inactive are the calls of the source. The calls are words filed in the database; no cut-off is given here.

Take `CO[C@H]1[C@@H](O)[C@H](O)[C@@H](c2ccccc2)OC(=O)C[C@H]1OC`: in the assay with L1210 [1], half-maximal inhibition (IC50) was put at 5.2 µg/mL (≈ 17.5 µM). The outcome in the assay with L1210 [2] was inactive.

In the assay on L1210 [1], `O=C1C=C[C@@H]2O[C@H](c3c([N+](=O)[O-])cccc3[N+](=O)[O-])[C@@H](O)[C@@H]2O1` had an IC50 of 5 µg/mL (≈ 15.5 µM). Moreover, the outcome with L1210 [2] was inactive.

On to `O=C1C=C[C@@H]2O[C@H](c3ccccc3)[C@@H](O)[C@@H]2O1` [ALTHOLACTONE], for which the concentration for half-maximal inhibition (IC50) in the assay on L1210 [1] was found to be 2.9 µg/mL (≈ 12.5 µM). Further, the Activity in the assay on L1210 [2] worked out at 35%.

In the assay with L1210 [1], `O=C1C[C@@H](Cl)[C@@H]2O[C@H](c3ccccc3)[C@@H](O)[C@@H]2O1` showed a half-inhibitory concentration (IC50) of 3.7 µg/mL (≈ 13.8 µM). Also, the Activity in the assay on L1210 [2] is listed as 35%.

In the case of `O=C1C=C[C@@H]2O[C@H](c3ccc([N+](=O)[O-])cc3)[C@@H](O)[C@@H]2O1`, in the assay with L1210 [1], it took 3.2 µg/mL (≈ 11.5 µM) to reach half-maximal inhibition (IC50). This compound also returned an Activity in the assay on L1210 [2] of 35%.
